Results reported in ChEMBL document CHEMBL1152439, “Calcitriol derivatives with two different side chains at C-20. V. Potent inhibitors of mammary carcinogenesis and inducers of leukemia differentiation” (J Med Chem, 2009).
The source made the active and inactive calls. The calls are words filed in the database; no cut-off is given here.

Columns and labels:
[1] = Antiproliferative activity against human MCF10CA1a after 3 days by [3H]thymidine uptake assay; format: functional
[2] = test system: NB-4; assay: Induction of cell differentiation in human NB4 cells assessed as induction of induction of cell surface marker CD11b expression at 1 nM after 48 hrs; format: functional, cell-based
How it was run: (§1)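 NB4 human promyelocytic leukemia cells kept in log-phase suspension in RPMI 1640 with 10% […] iron-supplemented bovine calf serum, 37 °C, 5% CO₂. Exposed to compounds at 1 nM for 48 h; 1 × 10⁶ cells washed twice in PBS, then labelled with MY4-RD1 and Mo1-FITC antibodies to measure surface CD14 and CD11b expression.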

[3] = test system: NB-4; assay: Induction of cell differentiation in human NB4 cells assessed as induction of induction of cell surface marker CD14 expression at 1 nM after 48 hrs; format: functional, cell-based; how it was run: as §1

Row | SMILES | IC50 [1] [nM] | Activity ([2]; tested as the 2H-labelled form) | Activity ([3]; tested as the 2H-labelled form) | other results
1 | [2H]C([2H])([2H])C(O)(CCC[C@H](CC#CC(O)(C(F)(F)F)C(F)(F)F)[C@H]1CC[C@H]2/C(=C/C=C3/C[C@@H](O)C[C@H](F)C3=C)CCC[C@]12C)C([2H])([2H])[2H] | 1.6 | – | – | –
2 | [2H]C([2H])([2H])C(O)(CCC[C@H](C/C=C\C(O)(C(F)(F)F)C(F)(F)F)[C@H]1CC[C@H]2/C(=C/C=C3/C[C@@H](O)C[C@H](O)C3=C)CCC[C@]12C)C([2H])([2H])[2H] | 0.56 | – | – | –
3 | [2H]C([2H])([2H])C(O)(CCC[C@@H](C/C=C\C(O)(C(F)(F)F)C(F)(F)F)[C@H]1CC[C@H]2/C(=C/C=C3C[C@@H](O)C[C@H](O)C3)CCC[C@]12C)C([2H])([2H])[2H] | 3.2 | – | – | –
4 | [2H]C([2H])([2H])C(O)(CCC[C@@H](CC#CC(O)(C(F)(F)F)C(F)(F)F)[C@H]1CC[C@H]2/C(=C/C=C3/C[C@@H](O)C[C@H](F)C3=C)CCC[C@]12C)C([2H])([2H])[2H] | 0.56 | – | – | –
5 | CC(C)(O)CCC[C@@H](CC#CC(O)(C(F)(F)F)C(F)(F)F)[C@H]1CC[C@H]2/C(=C/C=C3C[C@@H](O)C[C@H](O)C3)CCC[C@]12C | – | Active | Active | –
6 | [2H]C([2H])([2H])C(O)(CCC[C@H](C/C=C\C(O)(C(F)(F)F)C(F)(F)F)[C@H]1CC[C@H]2/C(=C/C=C3/C[C@@H](O)C[C@H](F)C3=C)CCC[C@]12C)C([2H])([2H])[2H] | 6.9 | – | – | –
7 | [2H]C([2H])([2H])C(O)(CCC[C@H](C/C=C\C(O)(C(F)(F)F)C(F)(F)F)[C@H]1CC[C@H]2/C(=C/C=C3C[C@@H](O)C[C@H](O)C3)CCC[C@]12C)C([2H])([2H])[2H] | 0.43 | – | – | –
8 | C=C1/C(=C\C=C2/CCC[C@]3(C)[C@@H]([C@@H](C/C=C\C(O)(C(F)(F)F)C(F)(F)F)CCCC(C)(C)O)CC[C@@H]23)C[C@@H](O)C[C@@H]1F | – | Active | Active | –
9 | [2H]C([2H])([2H])C(O)(CCC[C@H](CC#CC(O)(C(F)(F)F)C(F)(F)F)[C@H]1CC[C@H]2/C(=C/C=C3C[C@@H](O)C[C@H](O)C3)CCC[C@]12C)C([2H])([2H])[2H] | 0.19 | – | – | –
10 | [2H]C([2H])([2H])C(O)(CCC[C@@H](CC#CC(O)(C(F)(F)F)C(F)(F)F)[C@H]1CC[C@H]2/C(=C/C=C3C[C@@H](O)C[C@H](O)C3)CCC[C@]12C)C([2H])([2H])[2H] | 0.12 | – | – | –
11 | C=C1/C(=C\C=C2/CCC[C@]3(C)[C@@H]([C@H](C/C=C\C(O)(C(F)(F)F)C(F)(F)F)CCCC(C)(C)O)CC[C@@H]23)C[C@@H](O)C[C@@H]1O | – | Active | Active | –
12 | CC(C)(O)CCC[C@H](CC#CC(O)(C(F)(F)F)C(F)(F)F)[C@H]1CC[C@H]2/C(=C/C=C3C[C@@H](O)C[C@H](O)C3)CCC[C@]12C | – | Active | Active | –
13 | C=C1/C(=C\C=C2/CCC[C@]3(C)[C@@H]([C@@H](CC#CC(O)(C(F)(F)F)C(F)(F)F)CCCC(C)(C)O)CC[C@@H]23)C[C@@H](O)C[C@@H]1F | – | Active | Active | –
14 | C=C1/C(=C\C=C2/CCC[C@]3(C)[C@@H]([C@@H](C/C=C\C(O)(C(F)(F)F)C(F)(F)F)CCCC(C)(C)O)CC[C@@H]23)C[C@@H](O)C[C@@H]1O | – | Active | Active | –
15 | C=C1/C(=C\C=C2/CCC[C@]3(C)[C@@H]([C@H](CC#CC(O)(C(F)(F)F)C(F)(F)F)CCCC(C)(C)O)CC[C@@H]23)C[C@@H](O)C[C@@H]1F | – | Active | Active | –
16 | C=C1/C(=C\C=C2/CCC[C@]3(C)[C@@H]([C@H](C)CCCC(C)(C)O)CC[C@@H]23)C[C@@H](O)C[C@@H]1O | – | – | – | Activity [2]: Active; Activity [3]: Active
17 | CC(C)(O)CCC[C@@H](C/C=C\C(O)(C(F)(F)F)C(F)(F)F)[C@H]1CC[C@H]2/C(=C/C=C3C[C@@H](O)C[C@H](O)C3)CCC[C@]12C | – | Active | Active | –
18 | [2H]C([2H])([2H])C(O)(CCC[C@@H](C/C=C\C(O)(C(F)(F)F)C(F)(F)F)[C@H]1CC[C@H]2/C(=C/C=C3/C[C@@H](O)C[C@H](O)C3=C)CCC[C@]12C)C([2H])([2H])[2H] | 1.6 | – | – | –
19 | C=C1/C(=C\C=C2/CCC[C@]3(C)[C@@H]([C@H](CC#CC(O)(C(F)(F)F)C(F)(F)F)CCCC(C)(C)O)CC[C@@H]23)C[C@@H](O)C[C@@H]1O | – | Active | Active | –
20 | CC(C)(O)CCC[C@H](C/C=C\C(O)(C(F)(F)F)C(F)(F)F)[C@H]1CC[C@H]2/C(=C/C=C3C[C@@H](O)C[C@H](O)C3)CCC[C@]12C | – | Active | Active | –
21 | [2H]C([2H])([2H])C(O)(CCC[C@@H](CC#CC(O)(C(F)(F)F)C(F)(F)F)[C@H]1CC[C@H]2/C(=C/C=C3/C[C@@H](O)C[C@H](O)C3=C)CCC[C@]12C)C([2H])([2H])[2H] | 0.062 | – | – | –
22 | C=C1/C(=C\C=C2/CCC[C@]3(C)[C@@H]([C@@H](CC#CC(O)(C(F)(F)F)C(F)(F)F)CCCC(C)(C)O)CC[C@@H]23)C[C@@H](O)C[C@@H]1O | – | Active | Active | –
23 | C=C1/C(=C\C=C2/CCC[C@]3(C)[C@@H]([C@H](C/C=C\C(O)(C(F)(F)F)C(F)(F)F)CCCC(C)(C)O)CC[C@@H]23)C[C@@H](O)C[C@@H]1F | – | Active | Active | –
24 | [2H]C([2H])([2H])C(O)(CCC[C@H](CC#CC(O)(C(F)(F)F)C(F)(F)F)[C@H]1CC[C@H]2/C(=C/C=C3/C[C@@H](O)C[C@H](O)C3=C)CCC[C@]12C)C([2H])([2H])[2H] | 0.053 | – | – | –
25 | [2H]C([2H])([2H])C(O)(CCC[C@@H](C/C=C\C(O)(C(F)(F)F)C(F)(F)F)[C@H]1CC[C@H]2/C(=C/C=C3/C[C@@H](O)C[C@H](F)C3=C)CCC[C@]12C)C([2H])([2H])[2H] | > 10 | – | – | –
